The structures appear in SMILES notation. Converted amounts (≈) assume the structure as drawn.

Data set [1] has as its target T1, Enoyl-[acyl-carrier-protein] reductase [NADH] (Mycobacterium tuberculosis) (UniProt P9WGR1).
T1 sequence (whole entry): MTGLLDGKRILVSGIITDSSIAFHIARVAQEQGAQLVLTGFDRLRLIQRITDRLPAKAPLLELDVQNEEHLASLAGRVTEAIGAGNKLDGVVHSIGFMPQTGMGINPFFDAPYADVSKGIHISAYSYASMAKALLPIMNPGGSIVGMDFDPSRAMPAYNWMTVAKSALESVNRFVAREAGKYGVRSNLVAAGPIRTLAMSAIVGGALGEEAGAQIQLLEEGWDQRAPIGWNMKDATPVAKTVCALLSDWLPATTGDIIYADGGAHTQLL
Put plainly: Inhibition of Mycobacterium tuberculosis InhA at 5 uM using DDCoA as substrate relative to control. The gist of the method: (§1)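 InhA enzyme assay run in triplicate with 2-trans-dodecenoyl-CoA as substrate analogue; inhibition followed as NADH oxidation to NAD+ at 340 nm. Compounds screened at 50 μM, selected ones also at 5 μM; IC50 from 4-parameter curve fit; GEQ as reference inhibitor.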

For data set [2], the system named is Mycobacterium tuberculosis. The data set is described as follows: Antimycobacterial activity against Mycobacterium tuberculosis H37Rv incubated for 5 days under aerobic condition by fluorescence assay. It is filed as functional, organism-based. Conditions: 120 h. The gist of the method:
(§2)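 M. tuberculosis H37Rv grown aerobically; dual read-out assay (OD590 plus fluorescence); MIC and IC50 values reported; run at IDRI under NIAID screening programme.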

Data set [3] deals with Vero. The data set is described as follows: Cytotoxicity against African green monkey Vero cells measured after 72 hrs by MTS-PMS assay. Format: cell-based. The settings on record: Chlorocebus sabaeus. The gist of the method: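 Cells exposed 72 h; viability read with a non-radioactive cell proliferation assay; IC50 determined.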
The nature of data set [4]: Selectivity index, ratio of IC50 for African green monkey Vero cells to IC50 for Mycobacterium tuberculosis H37Rv. Conditions: read-out: Ratio IC50. It is filed as toxicity. The gist of the method: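 Ratio of cytotoxicity IC50 to H37Rv IC50; not calculated where H37Rv IC50 >100.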
Data set [5] concerns the target T2, Enoyl-[acyl-carrier-protein] reductase [NADH] (Mycobacterium tuberculosis, UniProt P9WGR1).
T2 sequence (P9WGR1 whole entry): T1 sequence (whole entry)
Put plainly: Inhibition of Mycobacterium tuberculosis InhA using DDCoA as substrate. The gist of the method: as §1

Data set [6] concerns Mycobacterium tuberculosis. Put plainly: Antimycobacterial activity against Mycobacterium tuberculosis H37Rv. Format: functional. The gist of the method:
as §2

As a reminder, the inhibition is the share of the control response that was lost under treatment. By MIC is commonly meant the lowest concentration that inhibits growth of the organism. A word on the IC50: it is the point on the concentration scale where inhibition reaches its midpoint. In the case of `Cn1c2ccccc2c2cc(/C=C3\SC(=S)N(c4cc(C(=O)O)cc(C(=O)O)c4)C3=O)ccc21`, the inhibition in data set [1] was found to be 12%. Also, the MIC in data set [2] was > 100 µM. This compound also returned a half-maximal inhibitory concentration (IC50) in data set [3] of 210 µM.

`Cn1c2ccccc2c2cc(/C=C3\SC(=S)N(c4nnc(-c5ccc(Br)cc5)s4)C3=O)ccc21`: the MIC in data set [2] was > 100 µM. For the same compound, the IC50 in data set [3] was found to be 165 µM.

Consider `Cn1c2ccccc2c2cc(/C=C3\SC(=S)N(c4nnc(-c5cccc(Cl)c5)s4)C3=O)ccc21`, for which the MIC in data set [2] was > 100 µM. Further, the IC50 in data set [3] came to 193 µM.

Take `Cn1c2ccccc2c2cc(/C=C3\SC(=S)N(c4cccc(O)c4)C3=O)ccc21`: the inhibition in data set [1] amounted to 10%. Also, in data set [2], 25 µM corresponded to half-maximal inhibition (IC50) and the MIC is > 100 µM. Besides, the IC50 in data set [3] worked out at 289 µM. Also, the selectivity ratio in data set [4] turned out to be 11.6.

For `O=C(c1ccc2[nH]ccc2c1)N1CCN(C2c3ccccc3-c3ccccc32)CC1`, the MIC in data set [2] is > 50 µM.

In the case of `Cc1cc(=O)[nH]c2cc(N3C(=O)/C(=C/c4ccc5c(c4)c4ccccc4n5C)SC3=S)ccc12`, the MIC in data set [2] was > 100 µM. Besides, the IC50 in data set [3] came out at 277 µM.

For the compound `Cn1c2ccccc2c2cc(/C=C3\SC(=S)N(c4ccc(Cl)cc4)C3=O)ccc21`, the minimum inhibitory concentration (MIC) in data set [2] is > 100 µM. Also, half-maximal inhibition in data set [3] (IC50) required 213 µM.

Consider `COc1cc(N2C(=O)/C(=C/c3ccc4c(c3)c3ccccc3n4C)SC2=S)cc(OC)c1OC`, for which the MIC in data set [2] was > 100 µM. Further, the 50% inhibitory concentration (IC50) in data set [3] amounted to 185 µM.

In the case of `COC(=O)c1ccc(N2C(=O)/C(=C/c3ccc4c(c3)c3ccccc3n4C)SC2=S)cc1`, the MIC in data set [2] is > 100 µM. Moreover, half-maximal inhibition in data set [3] (IC50) required 222 µM.

For `Cn1c2ccccc2c2cc(/C=C3\SC(=S)N(c4nnc(-c5ccc(Cl)cc5)s4)C3=O)ccc21`, the MIC in data set [2] was > 100 µM. Further, the IC50 in data set [3] stood at 245 µM.

Take `COc1cccc(N2C(=O)/C(=C/c3ccc4c(c3)c3ccccc3n4C)SC2=S)c1`: in data set [2], the MIC was > 100 µM. Besides, the IC50 in data set [3] came out at 235 µM.

Regarding `Cn1c2ccccc2c2cc(/C=C3\SC(=S)N(c4nnc(-c5ccccc5F)s4)C3=O)ccc21`, the minimum inhibitory concentration (MIC) in data set [2] was > 100 µM. Moreover, the 50% inhibitory concentration (IC50) in data set [3] came to 208 µM.

Compound `Cn1c2ccccc2c2cc(/C=C3\SC(=S)N(c4ccc(C(=O)O)cc4)C3=O)ccc21` displayed an inhibition in data set [1] of 54%. Also, the IC50 in data set [5] was 2820 nM; in data set [3] it was 263 µM. The minimum inhibitory concentration (MIC) in data set [2] is > 100 µM.

Consider `COc1ccc(-c2nnc(N3C(=O)/C(=C/c4ccc5c(c4)c4ccccc4n5C)SC3=S)s2)cc1`, for which the MIC in data set [2] is > 100 µM. Besides, half-maximal inhibition in data set [3] (IC50) required 258 µM.

In data set [6], `COc1ccc(-c2csc(N/N=C/c3ccc4c(c3)c3ccccc3n4C)n2)cc1OC` showed an MIC of 21 µM (≈ 9.29 µg/mL).

For `Cn1c2ccccc2c2cc(/C=C3\SC(=S)N(c4nnc(-c5ccccc5Cl)s4)C3=O)ccc21`, the minimum inhibitory concentration (MIC) in data set [2] is > 100 µM. Moreover, the IC50 in data set [3] stood at 239 µM.

`COc1ccc(N2C(=O)/C(=C/c3ccc4c(c3)c3ccccc3n4C)SC2=S)cc1OC`: the IC50 in data set [2] was determined as 50 µM; in data set [3] it was 261 µM. This compound returned a minimum inhibitory concentration (MIC) in data set [2] of 50 µM (≈ 23 µg/mL). For the same compound, the selectivity ratio in data set [4] came to 5.2.

For the compound `Cn1c2ccccc2c2cc(/C=C3\SC(=S)N(c4cccc(C(F)(F)F)c4)C3=O)ccc21`, in data set [2], the MIC was > 100 µM. It took 167 µM to reach half-maximal inhibition in data set [3] (IC50).

As for `Cc1cc(=O)oc2cc(N3C(=O)/C(=C/c4ccc5c(c4)c4ccccc4n5C)SC3=S)ccc12`, the IC50 in data set [2] was 20 µM; in data set [3], 296 µM. This compound registered an MIC in data set [2] of 20 µM (≈ 9.65 µg/mL). For the same compound, in data set [4], the selectivity ratio stood at 14.8.

As for `Cn1c2ccccc2c2cc(/C=C3\SC(=S)N(c4ccccc4)C3=O)ccc21`, in data set [2], half-maximal inhibition (IC50) required 75 µM and the MIC was > 100 µM. In addition, in data set [3], the half-maximal inhibitory concentration (IC50) was determined as 240 µM. Further, in data set [4], the selectivity ratio worked out at 3.2.

The values above are taken from ChEMBL document CHEMBL4387759, “Discovery of novel N-methyl carbazole tethered rhodanine derivatives as direct inhibitors of Mycobacterium tuberculosis InhA” (Bioorg Med Chem Lett, 2019).
